From PubChem BioAssay come the findings set out here.

Assay [1] can be described thus: inhibitors of TNFa-induced NFkB p65 translocation, primary screen, imaging, HUVEC, MLSMR starter and 10KST1 sets (AID 438;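 active means inhibition above 20% together with a positive visual image hit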;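 further: compound added about 3h40 before a 20 min TNFalpha stimulation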;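 on inhibition: signal is the nuclear over cytoplasmic p65 intensity ratio per well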). To be noted: HUVEC TNFa-induced p65 nuclear translocation; cell count: measured here: nuclei count (cytotoxicity indicator), at 2.08 µM; inhibition: at 2 µM, stronger effect = higher value, 0% TNFa-plus-vehicle, 100% no-TNFa wells.
Assay [2] in a line: inhibitors of E-selectin induction by TNFa, primary screen, imaging, HUVEC, immunofluorescence, MLSMR starter and 10KST1 sets (AID 487;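 active means visually confirmed hit in the image check and inhibition above 20%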;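 on inhibition: signal is fraction of cell area covered by stained E-selectin grains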;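 on nuclei count: 100% = median nuclei count of all wells on the same plate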). Conditions: HUVEC TNFalpha-induced E-selectin immunofluorescence imaging, at 2 µM; inhibition: stronger effect = higher value; nuclei count: measured here: cell number, toxicity.
Assay [3] in a line: DUSP6 inhibitors restoring Erk phosphorylation by chemical complementation, primary imaging in DUSP6-transfected HeLa (AID 609;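 active means compounds giving at least 50% inhibition in the cell-based MKP-3 phosphatase rescue imaging test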;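 on inhibition: phospho-Erk level distribution per well compared with pooled transfected vehicle control wells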). To be noted: HeLa MKP-3 transfected, phospho-Erk imaging KS statistic, at 10 µM, cells stimulated with TPA for 15 min.
Assay [4] addresses Dual specificity protein phosphatase 6 (Homo sapiens) (UniProt Q16828). The description is as above. Conditions: HeLa MKP-3 transfected, phospho-Erk imaging KS statistic; at 10 µM; stronger effect = higher value; cells stimulated with TPA for 15 min.
The target in assay [5] is Voltage-gated potassium channel subunit beta-2 (Rattus norvegicus) (UniProt P62483). Kind of assay: KvBeta enzyme negative modulators, primary screen, biochemical, NADPH fluorescence (AID 622;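 active means fluorescence slope higher than the sample average by over 3 SD, cut at about -0.22 in these data, passing the limit was not always enough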;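 further: slope of raw intensity against log time taken from 70 to 1610 s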). Conditions: recombinant KvBeta, 4-cyanobenzaldehyde reduction, at 10 µM, stronger effect = higher value.
Sequence of Voltage-gated potassium channel subunit beta-2 (Rattus norvegicus) (P62483 whole entry, looked up): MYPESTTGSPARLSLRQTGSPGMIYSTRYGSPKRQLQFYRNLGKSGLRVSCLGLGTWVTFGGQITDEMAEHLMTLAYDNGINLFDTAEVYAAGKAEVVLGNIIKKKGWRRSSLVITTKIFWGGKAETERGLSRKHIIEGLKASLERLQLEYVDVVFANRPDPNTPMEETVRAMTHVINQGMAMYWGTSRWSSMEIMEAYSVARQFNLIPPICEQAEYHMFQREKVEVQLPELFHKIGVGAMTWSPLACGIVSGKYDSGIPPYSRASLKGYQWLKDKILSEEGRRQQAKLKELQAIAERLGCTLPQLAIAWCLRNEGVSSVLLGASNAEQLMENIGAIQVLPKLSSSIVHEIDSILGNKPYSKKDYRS
The target is the same in assay [6]. Kind of assay: KvBeta positive modulators, primary screen, biochemical, NADPH fluorescence (AID 623;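 active means NADPH fluorescence slope more negative than the mean of all samples by about 3 SD, 99.7% confidence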;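 further: fluorescence intensity change per second fitted from 20 to 320 s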). Conditions: Recombinant KvBeta, NADPH fluorescence decrease slope, 10 min; at 10 µM; stronger effect = lower value.
For assay [7], the target named is Alpha-2C adrenergic receptor (Homo sapiens) (UniProt P18825). Nature of the assay: modulators of alpha2C/GIRK thallium flux, primary screen, cell-based, HEK293 alpha2C/GIRK1/2 (AID 624;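 active means fluorescence slope after compound addition differing from the mean of all screened samples at 99.7% confidence, in either direction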;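 further: slope of fluorescence ratio to pre-addition baseline per second over 15 to 24 s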). To be noted: thallium flux BTC fluorescence, at 10 µM, actives lie on both sides.
Sequence of Alpha-2C adrenergic receptor (Homo sapiens) (P18825 whole entry, looked up): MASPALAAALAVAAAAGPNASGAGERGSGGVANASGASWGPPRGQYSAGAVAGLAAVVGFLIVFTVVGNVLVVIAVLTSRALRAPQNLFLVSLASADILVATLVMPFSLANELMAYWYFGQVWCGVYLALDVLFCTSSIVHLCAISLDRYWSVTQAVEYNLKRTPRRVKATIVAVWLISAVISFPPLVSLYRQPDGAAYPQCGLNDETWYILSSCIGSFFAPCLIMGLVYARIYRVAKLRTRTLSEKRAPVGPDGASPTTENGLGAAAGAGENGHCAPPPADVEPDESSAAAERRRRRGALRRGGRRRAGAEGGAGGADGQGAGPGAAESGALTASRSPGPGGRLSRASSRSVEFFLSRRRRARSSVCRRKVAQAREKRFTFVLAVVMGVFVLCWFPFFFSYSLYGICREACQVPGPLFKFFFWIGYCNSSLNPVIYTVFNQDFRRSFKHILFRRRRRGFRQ
Assay [8] can be described thus: inhibitors of larval lipid processing in zebrafish, primary screen, whole organism, PED6 fluorescence, gall bladder and intestine (AID 686;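 active means a full or partial loss of lipid-probe fluorescence in the fish gall bladder, intestine or both, judged by eye; inactive means no fluorescence loss, or compound toxic to the fish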;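 further: larvae 5 to 7 days old with five fish per well; signal comes from phospholipase A2 cleavage of quenched PED6 carried via bile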). To be noted: Zebrafish larvae PED6 lipid processing, fluorescence scoring; screened at 20 µM (by protocol). The method, boiled down: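 Incubation: overnight exposure of larvae to compound plus PED6 / Test system: live zebrafish larvae aged 5-7 days, whole organism / Amount: 5 larvae per well / Read-out basis: visual per-well fluorescence inhibition score / Signal: visual fluorescence microscopy scoring of gall bladder, gut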

The nature of assay [9]: inhibitors of Chlamydomonas gravitaxis, primary screen, whole organism, Chlamydomonas reinhardtii, WT vs cilia-less mutant, absorbance, 96-well (AID 463189).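 Further: 0% = wild type cc124 cells in DMSO and 100% = ciliumless bld1 mutant cells.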 Conditions: OD600 absorbance, 2 days, at 10 µM, stronger effect = higher value.
Setting [10] is: measured here: cell density z-score.
The mark [11] stands for this setting: measured here: nuclear c-Myc green intensity z-score.
[12] abbreviates: measured here: nuclear pErk red intensity z-score, stronger effect = higher value.

Active and inactive are the calls of the source.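 How the source made its calls, unless noted: active means inhibition at or above 50% relative to wild type and mutant plate controls; inactive means inhibition below 50%.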

Sequence of Dual specificity protein phosphatase 6 (Homo sapiens) (Q16828 whole entry, looked up): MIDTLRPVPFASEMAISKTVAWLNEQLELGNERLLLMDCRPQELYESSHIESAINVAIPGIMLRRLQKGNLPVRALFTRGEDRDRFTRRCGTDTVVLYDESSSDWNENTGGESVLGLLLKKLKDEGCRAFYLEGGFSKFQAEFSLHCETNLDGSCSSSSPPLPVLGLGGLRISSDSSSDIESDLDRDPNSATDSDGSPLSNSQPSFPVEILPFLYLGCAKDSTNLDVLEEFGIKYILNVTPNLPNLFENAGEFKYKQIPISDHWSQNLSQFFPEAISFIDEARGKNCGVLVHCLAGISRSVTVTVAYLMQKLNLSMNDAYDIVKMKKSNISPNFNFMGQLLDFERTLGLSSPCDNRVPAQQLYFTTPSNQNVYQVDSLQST

With `CCOc1cccc(-c2nn3c(-c4ccco4)nnc3s2)c1`, in assay [1], the cell count was 591. Besides, the inhibition is -18.9% (inactive) in assay [1], -310% (inactive) in assay [2], -4.27% (inactive) in assay [4] and 17.2% (inactive) in assay [9]. In assay [2], this compound gave a nuclei count of 153%. Moreover, the z-score in assay [3] (setting [10]) is -0.574; in [3] (setting [11]), -0.476; in assay [3] (setting [12]), -0.496. In addition, the fluorescence slope in assay [5] was -0.409 (inactive). Also, the NADPH fluorescence slope in assay [6] is -0.00014 (inactive). For the same compound, the slope in assay [7] is 0.00461 (inactive). Further, the call in assay [8] was inactive.
Take `Nc1ccc2c(c1)N1CCN=C1S2`: the cell count in [1] was found to be 646. Also, the inhibition is -9.1% (inactive) in [1], -53.2% (inactive) in [2], -0.159% (inactive) in assay [4] and 24% (inactive) in assay [9]. This compound also showed a nuclei count in [2] of 169%. Further, the z-score in assay [3] (setting [10]) is 1.6; in assay [3] (setting [11]) it was -0.44; in [3] (setting [12]) it was 0.246. Further, the fluorescence slope in assay [5] was -0.545 (inactive). Moreover, the NADPH fluorescence slope in assay [6] was -9.2e-05 (inactive). The slope in [7] was 0.00512 (inactive). The outcome in assay [8] was inactive.
Consider `CCc1ccc2c(c1)C(C)=CC(C)(C)N2`, for which, in assay [1], the cell count was 622. In addition, the inhibition in assay [1] is -14.1% (inactive); in assay [2] it was -3.3% (inactive); in assay [4], -13.3% (inactive); in [9], 5.82% (inactive). Also, the nuclei count in [2] turned out to be 176%. Also, the z-score in assay [3] (setting [10]) is -1.35; in [3] (setting [11]), -0.276; in [3] (setting [12]), 0.835. Moreover, the fluorescence slope in assay [5] is -0.431 (inactive). In addition, the NADPH fluorescence slope in assay [6] was -6.9e-05 (inactive). The slope in assay [7] was 0.00542 (inactive). In assay [8], the result was inactive.
Take `CN1CCN(CC(=O)Nc2nc(-c3ccccc3)cs2)CC1`: the cell count in assay [1] is 667. In addition, the inhibition is -3.3% (inactive) in [1], -41.9% (inactive) in [2], 0.671% (inactive) in assay [4] and 8.3% (inactive) in assay [9]. In assay [2], this compound gave a nuclei count of 149%. Moreover, the z-score in assay [3] (setting [10]) is -1.89; in assay [3] (setting [11]), 1.19; in assay [3] (setting [12]), 0.906. For the same compound, in [5], the fluorescence slope was -0.462 (inactive). The NADPH fluorescence slope in assay [6] is -0.000262 (inactive). Moreover, in assay [7], the slope is 0.0053 (inactive). Further, the compound was classed as inactive in assay [8].
With `CCSc1nc(N)c2c3c(sc2n1)CCC3`, in assay [1], the cell count was 602. For the same compound, the inhibition in assay [1] is -14.1% (inactive); in assay [2], -20.6% (inactive); in assay [4], 7.7% (inactive); in [9] it was -5.03% (inactive). This compound gave a nuclei count in assay [2] of 146%. Besides, the z-score turned out to be 0.476 in assay [3] (setting [10]), 0.818 in assay [3] (setting [11]) and 0.254 in assay [3] (setting [12]). In [5], the fluorescence slope was -0.408 (inactive). Also, the NADPH fluorescence slope in [6] is -4.9e-05 (inactive). Further, the slope in assay [7] was 0.00637 (inactive). Also, the result in assay [8] was inactive.
As to `OCCCc1nc2ccccc2n1CCc1ccccc1`, the cell count in [1] came to 390. The inhibition is -15.7% (inactive) in assay [1], -395% (inactive) in assay [2], 20.8% (inactive) in assay [4] and 15.3% (inactive) in assay [9]. In assay [2], the nuclei count came to 203%. Also, the z-score in [3] (setting [10]) was 1.19; in assay [3] (setting [11]) it was -1.69; in assay [3] (setting [12]), -0.407. Further, in assay [5], the fluorescence slope was -0.421 (inactive). Also, the NADPH fluorescence slope in assay [6] was -4.3e-05 (inactive). In addition, the slope in assay [7] is 0.00481 (inactive). The compound was classed as inactive in assay [8].
`COc1ccccc1-c1nn2c(-c3ccco3)nnc2s1`: the cell count in assay [1] worked out at 544. For the same compound, the inhibition in assay [1] is -2.9% (inactive); in assay [2] it was -39.4% (inactive); in assay [4] it was -2.47% (inactive); in [9], 10.9% (inactive). Further, in assay [2], the nuclei count was determined as 162%. Moreover, the z-score was 0.365 in assay [3] (setting [10]), -0.311 in assay [3] (setting [11]) and -0.198 in [3] (setting [12]). For the same compound, in assay [5], the fluorescence slope was -0.42 (inactive). The NADPH fluorescence slope in assay [6] is -8.7e-05 (inactive). The slope in assay [7] was 0.00698 (inactive). Moreover, the compound was classed as inactive in assay [8].
